In ChEMBL document CHEMBL5247575 (J Med Chem, 2018):

Test system: Klebsiella pneumoniae
Assay: Synergistic antibacterial activity against Klebsiella pneumoniae 761/1723 producing KPC-3 assessed as meropenem MIC at 4 ug/ml by broth microdilution method
Format: functional
Details: dose 4 µg/ml

| Structure (SMILES) | MIC |
| --- | --- |
| N#C[C@@H]1CC[C@@H]2CN1C(=O)N2OS(=O)(=O)[O-].[Na+] | ≤ 0.12 µg/mL |

Test system: Klebsiella pneumoniae
Assay: Synergistic antibacterial activity against Klebsiella pneumoniae 1354/2241 producing KPC-3 assessed as meropenem MIC at 4 ug/ml by broth microdilution method
Format: functional
Details: dose 4 µg/ml
In short: (§1)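 Broth microdilution per CLSI guidelines, using custom frozen panels. […] Each partner drug was also tested alone. MICs were run in triplicate and the modal value is reported.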

| Structure (SMILES) | MIC |
| --- | --- |
| N#C[C@@H]1CC[C@@H]2CN1C(=O)N2OS(=O)(=O)[O-].[Na+] | ≤ 0.12 µg/mL |

Test system: Klebsiella pneumoniae
Assay: Synergistic antibacterial activity against Klebsiella pneumoniae CAV 1636 producing OXA-181 assessed as meropenem MIC at 4 ug/ml by broth microdilution method
Format: functional
Details: dose 4 µg/ml

| Structure (SMILES) | MIC |
| --- | --- |
| N#C[C@@H]1CC[C@@H]2CN1C(=O)N2OS(=O)(=O)[O-].[Na+] | ≤ 0.12 µg/mL |

Test system: Klebsiella pneumoniae
Assay: Synergistic antibacterial activity against Klebsiella pneumoniae NY BS producing OXA-232 assessed as meropenem MIC at 4 ug/ml by broth microdilution method
Format: functional
Details: dose 4 µg/ml

| Structure (SMILES) | MIC |
| --- | --- |
| N#C[C@@H]1CC[C@@H]2CN1C(=O)N2OS(=O)(=O)[O-].[Na+] | 0.25 µg/mL |

Test system: Pseudomonas aeruginosa
Assay: Synergistic antibacterial activity against Pseudomonas aeruginosa CL232 assessed as meropenem MIC at 4 ug/ml by broth microdilution method
Format: functional
Details: dose 4 µg/ml

| Structure (SMILES) | MIC |
| --- | --- |
| N#C[C@@H]1CC[C@@H]2CN1C(=O)N2OS(=O)(=O)[O-].[Na+] | 16 µg/mL |

Test system: Pseudomonas aeruginosa
Assay: Synergistic antibacterial activity against Pseudomonas aeruginosa 715 assessed as meropenem MIC at 4 ug/ml by broth microdilution method
Format: functional
Details: dose 4 µg/ml

| Structure (SMILES) | MIC |
| --- | --- |
| N#C[C@@H]1CC[C@@H]2CN1C(=O)N2OS(=O)(=O)[O-].[Na+] | 16 µg/mL |

Test system: Pseudomonas aeruginosa
Assay: Synergistic antibacterial activity against Pseudomonas aeruginosa 776 assessed as meropenem MIC at 4 ug/ml by broth microdilution method
Format: functional
Details: dose 4 µg/ml

| Structure (SMILES) | MIC |
| --- | --- |
| N#C[C@@H]1CC[C@@H]2CN1C(=O)N2OS(=O)(=O)[O-].[Na+] | 16 µg/mL |

Test system: Pseudomonas aeruginosa
Assay: Synergistic antibacterial activity against Pseudomonas aeruginosa 795 assessed as meropenem MIC at 4 ug/ml by broth microdilution method
Format: functional
Details: dose 4 µg/ml

| Structure (SMILES) | MIC |
| --- | --- |
| N#C[C@@H]1CC[C@@H]2CN1C(=O)N2OS(=O)(=O)[O-].[Na+] | 16 µg/mL |

Test system: Acinetobacter baumannii
Assay: Synergistic antibacterial activity against Acinetobacter baumannii PR359 producing OXA-23 assessed as meropenem MIC at 4 ug/ml by broth microdilution method
Format: functional
Details: dose 4 µg/ml

| Structure (SMILES) | MIC |
| --- | --- |
| N#C[C@@H]1CC[C@@H]2CN1C(=O)N2OS(=O)(=O)[O-].[Na+] | 4 µg/mL |

Test system: Acinetobacter baumannii
Assay: Synergistic antibacterial activity against Acinetobacter baumannii PR420 producing OXA-23/24/40 assessed as meropenem MIC at 4 ug/ml by broth microdilution method
Format: functional
Details: dose 4 µg/ml

| Structure (SMILES) | MIC |
| --- | --- |
| N#C[C@@H]1CC[C@@H]2CN1C(=O)N2OS(=O)(=O)[O-].[Na+] | 16 µg/mL |

Test system: Acinetobacter baumannii
Assay: Synergistic antibacterial activity against Acinetobacter baumannii PR474 producing OXA-23/24/40 assessed as meropenem MIC at 4 ug/ml by broth microdilution method
Format: functional
Details: dose 4 µg/ml

| Structure (SMILES) | MIC |
| --- | --- |
| N#C[C@@H]1CC[C@@H]2CN1C(=O)N2OS(=O)(=O)[O-].[Na+] | > 16 µg/mL |

Test system: Acinetobacter baumannii
Assay: Synergistic antibacterial activity against ADC deleted Acinetobacter baumannii transfected with pWH1266 producing OXA-24/40 assessed as meropenem MIC at 4 ug/ml by broth microdilution method
Format: functional
Details: dose 4 µg/ml

| Structure (SMILES) | MIC |
| --- | --- |
| N#C[C@@H]1CC[C@@H]2CN1C(=O)N2OS(=O)(=O)[O-].[Na+] | > 16 µg/mL |

Test system: Escherichia coli
Assay: Synergistic antibacterial activity against Escherichia coli DH10B transfected with pBC SK (-) KPC-3 assessed as meropenem MIC at 8 ug/ml by broth microdilution method
Format: functional
Details: dose 8 µg/ml

| Structure (SMILES) | MIC |
| --- | --- |
| N#C[C@@H]1CC[C@@H]2CN1C(=O)N2OS(=O)(=O)[O-].[Na+] | ≤ 0.12 µg/mL |

Test system: Escherichia coli
Assay: Synergistic antibacterial activity against Escherichia coli DH10B transfected with pBC SK (-) PDC-3 assessed as meropenem MIC at 8 ug/ml by broth microdilution method
Format: functional
Details: dose 8 µg/ml
In short: as §1

| Structure (SMILES) | MIC |
| --- | --- |
| N#C[C@@H]1CC[C@@H]2CN1C(=O)N2OS(=O)(=O)[O-].[Na+] | ≤ 0.12 µg/mL |

Test system: Escherichia coli
Assay: Synergistic antibacterial activity against Escherichia coli DH10B transfected with pBC SK (-) OXA-48 assessed as meropenem MIC at 8 ug/ml by broth microdilution method
Format: functional
Details: dose 8 µg/ml
In short: as §1

| Structure (SMILES) | MIC |
| --- | --- |
| N#C[C@@H]1CC[C@@H]2CN1C(=O)N2OS(=O)(=O)[O-].[Na+] | ≤ 0.12 µg/mL |

Test system: Klebsiella pneumoniae
Assay: Synergistic antibacterial activity against Klebsiella pneumoniae 1398/2291 producing KPC-3 assessed as meropenem MIC at 8 ug/ml by broth microdilution method
Format: functional
Details: dose 8 µg/ml
In short: as §1

| Structure (SMILES) | MIC |
| --- | --- |
| N#C[C@@H]1CC[C@@H]2CN1C(=O)N2OS(=O)(=O)[O-].[Na+] | ≤ 0.12 µg/mL |

Test system: Klebsiella pneumoniae
Assay: Synergistic antibacterial activity against Klebsiella pneumoniae 972/1910 producing KPC-3 assessed as meropenem MIC at 8 ug/ml by broth microdilution method
Format: functional
Details: dose 8 µg/ml

| Structure (SMILES) | MIC |
| --- | --- |
| N#C[C@@H]1CC[C@@H]2CN1C(=O)N2OS(=O)(=O)[O-].[Na+] | ≤ 0.12 µg/mL |

Test system: Pseudomonas aeruginosa
Assay: Synergistic antibacterial activity against Pseudomonas aeruginosa 776 assessed as meropenem MIC at 8 ug/ml by broth microdilution method
Format: functional
Details: dose 8 µg/ml

| Structure (SMILES) | MIC |
| --- | --- |
| N#C[C@@H]1CC[C@@H]2CN1C(=O)N2OS(=O)(=O)[O-].[Na+] | > 16 µg/mL |

Test system: Acinetobacter baumannii
Assay: Synergistic antibacterial activity against Acinetobacter baumannii PR319 producing OXA-23/24/40 assessed as meropenem MIC at 8 ug/ml by broth microdilution method
Format: functional
Details: dose 8 µg/ml

| Structure (SMILES) | MIC |
| --- | --- |
| N#C[C@@H]1CC[C@@H]2CN1C(=O)N2OS(=O)(=O)[O-].[Na+] | > 16 µg/mL |

Test system: Acinetobacter baumannii
Assay: Synergistic antibacterial activity against Acinetobacter baumannii PR420 producing OXA-23/24/40 assessed as meropenem MIC at 8 ug/ml by broth microdilution method
Format: functional
Details: dose 8 µg/ml

| Structure (SMILES) | MIC |
| --- | --- |
| N#C[C@@H]1CC[C@@H]2CN1C(=O)N2OS(=O)(=O)[O-].[Na+] | 8 µg/mL |
